Assay results as given in paper PMC6519384 (Andrology, 2018).

Tests used:
blood esterases = assay: Ex vivo addition of TU to blood in different blood collection tubes; format: in vitro ADME, human
In short: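 Venous blood from hypogonadal or healthy men is aliquoted (2 mL) into duplicate plain or inhibitor-containing tubes. TU in methanol (≤1% methanol) is added to 30–1000 ng/mL final, then held 30/60 min at 4 °C or RT before centrifugation. T is extracted with ethyl acetate:hexane (3:2) and measured by LC‑MS/MS (m/z 289.2/109.0, D2‑T internal standard). Results are % difference vs the average plain tube with no ester added.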

[1] = Single oral dose of 316 mg TU in hypogonadal men; format: in vivo, human; settings: TU concentrations below 15 ng/mL; oral 316 mg TU
In short: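 Eight hypogonadal men received one 316 mg oral TU dose in a self‑emulsifying system just before a meal. Blood was drawn at −30 and 0 min, then hourly for 12 h, into plain and NaF‑EDTA tubes. T was measured by LC‑MS/MS after ethyl acetate:hexane (3:2) extraction. The % difference in T between tube types was plotted against the matching average TU, with regression.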

[2] = TU added to serum with increasing NaF, T measured; format: in vitro ADME, human; settings: 500 ng/mL TU added to two serum samples or an aqueous solution
[3] = TU 300 ng/mL, K2EDTA (1.8 mg/mL) tube, 30 min 4 °C, Experiment 2
[4] = TU 300 ng/mL, K2EDTA (1.8 mg/mL) tube, 60 min 4 °C, Experiment 2
[5] = TU 300 ng/mL, K2EDTA (1.8 mg/mL) tube, 60 min RT, Experiment 2
[6] = TU 300 ng/mL, NaF (1.5 mg/mL) + Na2EDTA (3 mg/mL) tube, 60 min RT, Experiment 2
[7] = TU 300 ng/mL, NaF (5 mg/mL) + K2Oxalate (4 mg/mL) tube, 60 min RT, Experiment 2
[8] = TU 300 ng/mL, NaF (15 mg/mL) tube, 30 min 4 °C, Experiment 1
[9] = TU 300 ng/mL, NaF (15 mg/mL) tube, 30 min RT, Experiment 1
[10] = TU 300 ng/mL, P800 tube, 30 min 4 °C, Experiment 2
[11] = TU 300 ng/mL, P800 tube, 60 min 4 °C, Experiment 2
[12] = TU 300 ng/mL, P800 tube, 60 min RT, Experiment 2
[13] = TU 300 ng/mL, Plain tube, 30 min 4 °C, Experiment 1
[14] = TU 300 ng/mL, Plain tube, 30 min RT, Experiment 1
[15] = TU 300 ng/mL, P‐800 tube, 30 min 4 °C, Experiment 1
[16] = TU 300 ng/mL, P‐800 tube, 30 min RT, Experiment 1
[17] = TU 600 ng/mL, K2EDTA (1.8 mg/mL) tube, 30 min 4 °C, Experiment 2
[18] = TU 600 ng/mL, K2EDTA (1.8 mg/mL) tube, 60 min 4 °C, Experiment 2
[19] = TU 600 ng/mL, K2EDTA (1.8 mg/mL) tube, 60 min RT, Experiment 2
[20] = TU 600 ng/mL, NaF (1.5 mg/mL) + Na2EDTA (3 mg/mL) tube, 60 min RT, Experiment 2
[21] = TU 600 ng/mL, NaF (5 mg/mL) + K2Oxalate (4 mg/mL) tube, 60 min RT, Experiment 2
[22] = TU 600 ng/mL, NaF (15 mg/mL) tube, 30 min 4 °C, Experiment 1
[23] = TU 600 ng/mL, NaF (15 mg/mL) tube, 30 min RT, Experiment 1
[24] = TU 600 ng/mL, P800 tube, 30 min 4 °C, Experiment 2
[25] = TU 600 ng/mL, P800 tube, 60 min 4 °C, Experiment 2
[26] = TU 600 ng/mL, P800 tube, 60 min RT, Experiment 2
[27] = TU 600 ng/mL, Plain tube, 30 min 4 °C, Experiment 1
[28] = TU 600 ng/mL, Plain tube, 30 min 4 °C, Experiment 2
[29] = TU 600 ng/mL, Plain tube, 30 min RT, Experiment 1
[30] = TU 600 ng/mL, Plain tube, 60 min 4 °C, Experiment 2
[31] = TU 600 ng/mL, Plain tube, 60 min RT, Experiment 2
[32] = TU 600 ng/mL, P‐800 tube, 30 min 4 °C, Experiment 1
[33] = TU 600 ng/mL, P‐800 tube, 30 min RT, Experiment 1

## CCCCCCCCCCC(=O)O[C@H]1CC[C@H]2[C@@H]3CCC4=CC(=O)CC[C@]4(C)[C@H]3CC[C@]12C [TU, testosterone undecanoate]
Blood esterases; [3]
  % difference vs. no TU added: +20.5%
  Measured T: 534.5 ng/dL
Blood esterases; [4]
  % difference vs. no TU added: +14.7%
  Measured T: 521.5 ng/dL
Blood esterases; [5]
  % difference vs. no TU added: +129.7%
  Measured T: 1105.0 ng/dL
Blood esterases; [6]
  % difference vs. no TU added: +57.5%
  Measured T: 705.0 ng/dL
Blood esterases; [7]
  % difference vs. no TU added: +79.5%
  Measured T: 717.0 ng/dL
Blood esterases; [8]
  % difference vs. no TU added: −0.6%
  Measured T: 269.5 ng/dL
Blood esterases; [9]
  % difference vs. no TU added: +16.4%
  Measured T: 301.5 ng/dL
Blood esterases; [10]
  % difference vs. no TU added: +13.1%
  Measured T: 492.5 ng/dL
Blood esterases; [11]
  % difference vs. no TU added: +3.3%
  Measured T: 491.5 ng/dL
Blood esterases; [12]
  % difference vs. no TU added: +100.9%
  Measured T: 860.0 ng/dL
Blood esterases; [13]
  % difference vs. no TU added: +17.9%
  Measured T: 412.0 ng/dL
Blood esterases; TU 300 ng/mL, Plain tube, 30 min 4 °C, Experiment 2
  Measured T: 624.5 ng/dL
Blood esterases; [14]
  % difference vs. no TU added: +43.1%
  Measured T: 505.0 ng/dL
Blood esterases; TU 300 ng/mL, Plain tube, 60 min 4 °C, Experiment 2
  Measured T: 741.5 ng/dL
Blood esterases; TU 300 ng/mL, Plain tube, 60 min RT, Experiment 2
  Measured T: 984.0 ng/dL
Blood esterases; [15]
  % difference vs. no TU added: +18.7%
  Measured T: 384.0 ng/dL
Blood esterases; [16]
  % difference vs. no TU added: +41.7%
  Measured T: 467.0 ng/dL
Blood esterases; [17]
  % difference vs. no TU added: +21.6%
  Measured T: 539.5 ng/dL
Blood esterases; [18]
  % difference vs. no TU added: +47.3%
  Measured T: 669.5 ng/dL
Blood esterases; [19]
  % difference vs. no TU added: +266.9%
  Measured T: 1765.0 ng/dL
Blood esterases; [20]
  % difference vs. no TU added: +176.0%
  Measured T: 1235.0 ng/dL
Blood esterases; [21]
  % difference vs. no TU added: +171.6%
  Measured T: 1085.0 ng/dL
Blood esterases; [22]
  % difference vs. no TU added: +24.2%
  Measured T: 336.5 ng/dL
Blood esterases; [23]
  % difference vs. no TU added: +39.0%
  Measured T: 360.0 ng/dL
Blood esterases; [24]
  % difference vs. no TU added: +18.3%
  Measured T: 515.0 ng/dL
Blood esterases; [25]
  % difference vs. no TU added: +22.3%
  Measured T: 582.0 ng/dL
Blood esterases; [26]
  % difference vs. no TU added: +222.4%
  Measured T: 1380.0 ng/dL
Blood esterases; [27]
  % difference vs. no TU added: +30.3%
  Measured T: 455.5 ng/dL
Blood esterases; [28]
  % difference vs. no TU added: +23.7%
  Measured T: 541.0 ng/dL
Blood esterases; [29]
  % difference vs. no TU added: +130.6%
  Measured T: 814.0 ng/dL
Blood esterases; [30]
  % difference vs. no TU added: +88.8%
  Measured T: 794.0 ng/dL
Blood esterases; [31]
  % difference vs. no TU added: +271.8%
  Measured T: 1515.0 ng/dL
Blood esterases; [32]
  % difference vs. no TU added: +15.8%
  Measured T: 374.5 ng/dL
Blood esterases; [33]
  % difference vs. no TU added: +95.1%
  Measured T: 643.0 ng/dL
Blood esterases; TU added 30 ng/mL, blood from four hypogonadal men, plain tubes, baseline serum T 26.0 ± 6.2 ng/dL
  T measured: 48.9 ± 5.1 ng/dL
Blood esterases; highest TU concentration (1000 ng/mL), blood from hypogonadal men, plain tubes
  Increase in measured T from baseline: ≤ 22 fold
Blood esterases; increasing amounts of TU added to blood
  Reduction of overestimation of T by collecting blood into NaF tubes: 30–85%
Blood esterases; increasing amounts of TU added to plain tubes, Table 3, Experiments 1 and 2
  Overestimation of measured T levels: +24 to 272%
[1]
  Mean difference in T concentrations between plain and NaF‐EDTA tubes: ~0%
[2]
  Measured T levels after incubation with different amounts of NaF: did not increase
